As usually defined, the pKi is −log10 of the Ki, conventionally taken in molar units.

A short description of data set [1]: Retention time of the compound by reverse phase HPLC analysis. Format: physicochemical.
Data set [2] concerns the target T1, Gastrin/cholecystokinin type B receptor (Homo sapiens, UniProt P32239).
T1 sequence (P32239 whole entry): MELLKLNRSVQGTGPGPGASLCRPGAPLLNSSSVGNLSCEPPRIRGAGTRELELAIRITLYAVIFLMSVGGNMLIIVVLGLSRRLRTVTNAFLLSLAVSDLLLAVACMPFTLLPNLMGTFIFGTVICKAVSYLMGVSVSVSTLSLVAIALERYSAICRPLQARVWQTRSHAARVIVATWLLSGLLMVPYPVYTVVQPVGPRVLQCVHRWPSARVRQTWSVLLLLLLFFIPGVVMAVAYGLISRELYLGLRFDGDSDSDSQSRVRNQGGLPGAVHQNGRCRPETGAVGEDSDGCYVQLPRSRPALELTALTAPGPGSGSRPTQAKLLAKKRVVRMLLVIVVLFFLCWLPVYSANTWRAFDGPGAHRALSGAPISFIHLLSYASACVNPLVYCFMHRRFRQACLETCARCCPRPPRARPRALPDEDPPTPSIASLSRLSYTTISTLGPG
Description: (§1) Displacement of Eu-DTPA-PEGO-CCK4 from human cholecystokinin 2 receptor overexpressed in HEK-293 cells co-expressing human MC4R after 1 hr by time resolved fluorescence-based competition binding assay. Format: cell-based, HEK293. The method, boiled down:
(§2)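 HEK-293 cells engineered to co-express hCCK2R and hMC4R, grown in DMEM/10% FBS with zeocin and geneticin, seeded 240,000 per well in six-well plates. Each well received binding buffer (DMEM, HEPES, BSA, 1,10-phenanthroline, leupeptin, bacitracin, pH 7.4) containing 15 nM Eu probe plus competitor at 10^-12 to 10^-5 M. Incubation 1 h at 37 °C, then scraping, three washes, Enhancement Solution 1 h at 37 °C, Eu TRF read.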

The target in data set [3] is T2, Gastrin/cholecystokinin type B receptor (Homo sapiens) (UniProt P32239).
T2 sequence (whole entry): T1 sequence (P32239 whole entry)
Description: Displacement of Eu-DTPA-PEGO-CCK4 from human cholecystokinin 2 receptor overexpressed in HEK-293 cells co-expressing human MC4R after 1 hr by time resolved fluorescence-based competition binding assay relative to acetylated […]. Format: cell-based. Conditions: HEK293.

Data set [4] can be described thus: Retention time of the compound by analytical HPLC method. It counts as physicochemical.
Data set [5] deals with T2, Gastrin/cholecystokinin type B receptor (Homo sapiens). The description is as §1. Format: cell-based. Conditions: HEK293. The method, boiled down: as §2

Structures are written as SMILES. pKi: −log10 of the molar value. Active and inactive are the calls of the source. The rule behind the calls is not given here. Where a SMILES comes first, the peptide text is derived from it. [ ]: non-standard residue; d: D form. The star is where a group is joined. Hexanoyl(6-N3) = [N-]=[N+]=NCCCCCC(=O)*; Azidoacetyl = [N-]=[N+]=NCC(=O)*; X1 = C#CCCCCOCCOCCOCCOCCOCC(=O)*; Nle = CCCC[C@H](N)C(=O)O

With `C#CCCCCOCCOCCOCCOCCOCC(=O)N[C@@H](Cc1c[nH]c2ccccc12)C(=O)N[C@@H](CCCC)C(=O)N[C@@H](CC(=O)O)C(=O)N[C@@H](Cc1ccccc1)C(N)=O` (X1-W[Nle]DF-NH2), the Retention_time in data set [1] came to 16.9 min.

In data set [2], `CCCC[C@H](NC(=O)[C@H](Cc1c[nH]c2ccccc12)NC(=O)Cn1cc(CN(Cc2cn(CC(=O)N[C@@H](Cc3c[nH]c4ccccc34)C(=O)N[C@@H](CCCC)C(=O)N[C@@H](CC(=O)O)C(=O)N[C@@H](Cc3ccccc3)C(N)=O)nn2)Cc2cn(CC(=O)N[C@@H](Cc3c[nH]c4ccccc34)C(=O)N[C@@H](CCCC)C(=O)N[C@@H](CC(=O)O)C(=O)N[C@@H](Cc3ccccc3)C(N)=O)nn2)nn1)C(=O)N[C@@H](CC(=O)O)C(=O)N[C@@H](Cc1ccccc1)C(N)=O` showed a pKi of 8.92. Moreover, the Ratio in data set [3] was 5. The results for the Retention_time in data set [1] and in data set [4] were 15.1 min and 21.18 min, respectively.

In data set [2], `CCCC[C@H](NC(=O)[C@H](Cc1c[nH]c2ccccc12)NC(C)=O)C(=O)N[C@@H](CC(=O)O)C(=O)N[C@@H](Cc1ccccc1)C(N)=O` (Ac-W[Nle]DF-NH2) had a negative logarithm of the Ki (pKi) of 8.21. Moreover, the Ratio in data set [3] is 1. Further, the Retention_time in data set [1] came to 13.3 min; in data set [4] it was 17.47 min.

For the compound `CCCC[C@H](NC(=O)[C@H](Cc1c[nH]c2ccccc12)NC(=O)CN=[N+]=[N-])C(=O)N[C@@H](CC(=O)O)C(=O)N[C@@H](Cc1ccccc1)C(N)=O` (Azidoacetyl-W[Nle]DF-NH2), the Retention_time in data set [1] worked out at 14.6 min.

In data set [2], `CCCC[C@H](NC(=O)[C@H](Cc1c[nH]c2ccccc12)NC(=O)CCCCCn1cc(COc2cc(OCc3cn(CCCCCC(=O)N[C@@H](Cc4c[nH]c5ccccc45)C(=O)N[C@@H](CCCC)C(=O)N[C@@H](CC(=O)O)C(=O)N[C@@H](Cc4ccccc4)C(N)=O)nn3)cc(OCc3cn(CCCCCC(=O)N[C@@H](Cc4c[nH]c5ccccc45)C(=O)N[C@@H](CCCC)C(=O)N[C@@H](CC(=O)O)C(=O)N[C@@H](Cc4ccccc4)C(N)=O)nn3)c2)nn1)C(=O)N[C@@H](CC(=O)O)C(=O)N[C@@H](Cc1ccccc1)C(N)=O` gave a pKi of 8.43. Also, the Ratio in data set [3] came out at 2. Also, the Retention_time was found to be 16.6 min in data set [1] and 22.42 min in data set [4].

`NC(=O)[C@H](CO)NC(=O)CCCCCn1cc(COc2cc(OCc3cn(CCCCCC(=O)N[C@@H](CO)C(N)=O)nn3)cc(OCc3cn(CCCCCC(=O)N[C@@H](CO)C(N)=O)nn3)c2)nn1`: the inhibition result in data set [5] is “inactive”.

In data set [1], `CCCC[C@H](NC(=O)[C@H](Cc1c[nH]c2ccccc12)NC(=O)COCC(=O)NCCCOCCOCCOCCCNC(=O)CN(CCN(CCN(CC(=O)O)CC(=O)O)CC(=O)O)CC(=O)O)C(=O)N[C@@H](CC(=O)O)C(=O)N[C@@H](Cc1ccccc1)C(N)=O` displayed a Retention_time of 22.9 min.

On to `NC(=O)[C@H](CO)NC(=O)CCCCCn1cc(CN(Cc2cn(CCCCCC(=O)N[C@@H](CO)C(N)=O)nn2)Cc2cn(CCCCCC(=O)N[C@@H](CO)C(N)=O)nn2)nn1`, for which the inhibition entry in data set [5] is “inactive”.

In turn, `CCCC[C@H](NC(=O)[C@H](Cc1c[nH]c2ccccc12)NC(=O)CCCCCN=[N+]=[N-])C(=O)N[C@@H](CC(=O)O)C(=O)N[C@@H](Cc1ccccc1)C(N)=O` ({Hexanoyl(6-N3)}-W[Nle]DF-NH2) returned a Retention_time in data set [1] of 17.7 min.

The compound `CCCC[C@H](NC(=O)[C@H](Cc1c[nH]c2ccccc12)NC(=O)COCCOCCOCCOCCOCCCCc1cn(CCCCCCOc2cc(OCCCCCCn3cc(CCCCOCCOCCOCCOCCOCC(=O)N[C@@H](Cc4c[nH]c5ccccc45)C(=O)N[C@@H](CCCC)C(=O)N[C@@H](CC(=O)O)C(=O)N[C@@H](Cc4ccccc4)C(N)=O)nn3)cc(OCCCCCCn3cc(CCCCOCCOCCOCCOCCOCC(=O)N[C@@H](Cc4c[nH]c5ccccc45)C(=O)N[C@@H](CCCC)C(=O)N[C@@H](CC(=O)O)C(=O)N[C@@H](Cc4ccccc4)C(N)=O)nn3)c2)nn1)C(=O)N[C@@H](CC(=O)O)C(=O)N[C@@H](Cc1ccccc1)C(N)=O` had a pKi in data set [2] of 7.52. The Ratio in data set [3] is 0.2. The Retention_time in data set [1] worked out at 19.8 min; in data set [4], 25.12 min.

These data come from ChEMBL document CHEMBL3400052, “Development of a time-resolved fluorescence probe for evaluation of competitive binding to the cholecystokinin 2 receptor” (Bioorg Med Chem, 2015).
